Screens from PubChem BioAssay.
STAT1 activator – increases IFN-gamma driven STAT1 reporter signal. activation (% of control), % at 5.5 µM. actives 2.6% (n = 200,000). NIH 3T3 STAT1-luciferase reporter, luminescence; 100% = IFN-gamma alone, no compound;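 active = activation above the screen-wide mean activation plus 3 SD, cut at about 130% in these data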;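 also: raw ratio to IFN-gamma control signal so 100% means no change and 0% no light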
APP 5'UTR act – activates APP 5'UTR luciferase reporter | SH-SY5Y APP 5'UTR luciferase reporter, luminescence; zero percent = DMSO vehicle wells | activation, % at 2 µM | actives 1% (n = 190,000);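 active = activation above a set limit, based on mean plus 3 SD of controls, cut at about 140% in these data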
STAT3 blocker – reduces IL-6 driven STAT3 reporter signal; inhibition, % at 5.5 µM; AID 862; U3A cells, IL-6 STAT3-luciferase reporter, luminescence; host cell line lacks STAT1; actives 0.89% (n = 190,000);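 active = inhibition above the mean inhibition across all screened compounds plus 3 SD, cut at about 44% in these data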;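 also: 0% = DMSO only wells and 100% = 100 µM nifuroxazide control wells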
STAT3 act – increases IL-6 driven STAT3 reporter signal | U3A cells, IL-6 STAT3-luciferase reporter, luminescence; 100% = signal with IL-6 EC80 alone | activation (% of control), % at 5.6 µM | actives 0.91% (n = 190,000);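 active = activation above the screen-wide mean of compound activation plus 3 SD, cut at about 130% in these data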;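 also: 0% = background luminescence of wells with medium and substrate only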
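Test system: human U3A cells carrying STAT3-luciferase construct; control set: IL-6-only wells as 100% reference; timing: compound pre-incubation 1 h before IL-6, then 6 h stimulation at 37 °C; also added: IL-6 stimulus at 33 ng/mL final; evaluation: % activation versus median of IL-6-stimulated wells; detection: reporter luminescence signal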
STAT1 blocker – reduces IFN-gamma driven STAT1 reporter signal | NIH 3T3 STAT1-luciferase reporter, luminescence | inhibition, % at 5.5 µM | actives 0.35% (n = 200,000) | AID 920;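 active = inhibition above a set limit, the mean inhibition across all tested compounds plus 3 SD, cut at about 34% in these data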;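 also: 0% = IFN-gamma with DMSO and 100% = IFN-gamma with 300 µM nifuroxazide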
NF-kB expr up – NF-kB expression increase, human neuronal cells | NF-kB reporter expression; active compounds read high | actives 1.6% (n = 190,000) | fold change at 12.5 µM; in the data active = fold change above about 3.3
Active calls of the source: *; / = not tested or not shown. An excerpt weighted towards active compounds, which were near 5.1% of everything screened.

SMILES	STAT1 activator	APP 5'UTR act	STAT3 blocker	STAT3 act	STAT1 blocker	NF-kB expr up
O=C1CCCCC1Sc1nnc(Nc2ccccc2)s1 (stereo not drawn)	144*	58	-12	112	-49	3.1
Cc1cc(=O)[nH]c(SCC(=O)OCc2ccccc2)c1C#N	100	17	-2	104	-2	1.1
Cc1ccc(C(=O)NCCc2cccs2)cc1	45	83	81*	36	58*	1.8
COc1ccccc1/C=N/Nc1nncc2ccccc12	150*	37	3	97	-55	1.7
COc1ccc(C(=O)NC(=O)NC2(C(Cl)(Cl)Cl)OCCO2)cc1	128	226*	20	87	-34	5.1*
COc1ccc(-c2cc(=O)c3cc(C)ccc3[nH]2)cc1	150*	99	9	90	-55	6.5*
O=C(O)Cc1ccc2sc(-c3ccccc3)nc2c1	108	3	-3	103	-9	0.99
Clc1ccc(SCc2cn3ccccc3n2)cc1	133*	95	7	95	-37	3
CCOC(=O)CCCNC(=O)COC(=O)c1cccc(F)c1	105	-3	0	101	-6	0.97
Cc1cc(-c2nc3ccccc3[nH]2)ccc1N	116	107	29	79	-20	5*
Cc1cccc(NC(=S)NNC(=O)c2csc(C(C)C)c2)c1	124	131	-2	105	-36	2.4
O=C(CCC(=O)c1cccs1)c1cccs1	130*	131	18	88	-33	5.2*
O=C(Nc1cccc([N+](=O)[O-])c1)c1cnccn1	99	14	1	97	1	1.2
CC(C)CCNCC1OCc2ccccc2CO1	103	-4	-7	109	-4	0.9
CC(C)(C=O)C1=CC(=O)c2ccccc2C1=O	88	-81	-43	139*	14	0.97
O=c1c(Cl)c(Cl)cnn1Cc1nnc(-c2ccc(Cl)cc2)o1	88	-77	17	88	11	0.14
CC(=O)c1ccc(Nc2ncnc3c2oc2ccccc23)cc1	161*	21	21	86	-67	2.5
O=C(COC(=O)c1ccc([N+](=O)[O-])s1)NCc1ccccc1	98	16	-3	98	2	1.1
COc1ccc(C(=O)O/N=C(\N)c2ccccc2)c(OC)c1	68	188*	76*	38	34*	1.6
Cn1c(C(=O)NCC2CCCO2)cc2oc3ccccc3c21 (stereo not drawn)	144*	117	20	87	-49	2.3
COc1ccc(-c2nc3ccccn3c2C=O)cc1	143*	106	2	96	-49	2.4
Cc1ccc2[nH]c(C(=O)NN=C3CCCCC3)c(-c3ccccc3)c2c1	97	-37	-4	107	0	0.93
COC(=O)COc1ccc(NS(=O)(=O)c2cccc([N+](=O)[O-])c2)cc1	108	-4	4	103	-10	1.4
CN1C(=O)C2(Oc3ccccc3C3CC(c4ccccc4)=NN32)c2ccccc21 (stereo not drawn)	98	137*	-14	120	2	1.8
COc1cccc(-c2nc3sc4c(c3c(=O)[nH]2)CCCCC4)c1	110	184*	-6	106	-11	1.8
SMILES	STAT1 activator	APP 5'UTR act	STAT3 blocker	STAT3 act	STAT1 blocker	NF-kB expr up
Cc1ccc(NC(=O)c2csc(-c3ccccc3)c2C)cc1	43	216*	104*	19	63*	0.78
CCOCCCNC(=O)C(NC(=O)Cc1cccs1)c1ccc(OC)cc1 (stereo not drawn)	100	-6	-3	109	-2	1
Cc1cc(NC(=O)C2CCCO2)ccc1Br (stereo not drawn)	103	19	21	86	-6	0.95
O=c1[nH]c2ccccc2nc1CCc1ccccc1	145*	15	12	92	-52	1.1
Cc1ccccc1OCC(O)Cn1nnc2ccccc21 (stereo not drawn)	142*	40	-6	108	-50	2.6
CCc1cccc(CC)c1NC(=O)CO/N=C(\C)c1cccs1	83	4	-3	104	19	0.93
O=c1c2cc(-c3ccccc3)sc2nc2n1CCC2	139*	187*	41	69	-47	4.2*
O=C(COC(=O)c1ccc(S(=O)(=O)N2CCCC2)cc1)Nc1ccc(F)cc1F	101	-6	6	100	-1	1.1
CC(C)(C)C(=O)N1CCc2cc(-c3csc(N)n3)ccc21	66	121	85*	28	37*	1.3
